The nature of series [1]: Half life in mouse liver microsomes at 29 umol/L preincubated for 5 mins followed by NADPH addition measured after 120 mins by HPLC analysis. Format: ADME, Microsome. Summed up: (§1)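 Compound (29 μmol/L, as added) combined with mouse or human liver microsomes (20 mg/mL stock), preincubated 5 min at 37 °C, then NADPH regenerating system added and incubated 0, 30, 60 or 120 min at 37 °C. Aliquots quenched in ice-cold MeOH, internal standard added, centrifuged; remaining compound quantified by HPLC against a calibration curve.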
A general note: Microsomes from liver hold many membrane-bound enzymes, among them those of drug oxidation.

The subject of series [2] is Hepatitis C virus. Kind of series: Antiviral activity against HCV infected in human R6FLR-N replicon cells assessed as reduction in viral replication at 30 uM after 3 days by luciferase reporter gene assay. Type of series: functional, Hepacivirus hominis. On the set-up: scale not given: the % may be the effect or the level left. In short, it runs like this:
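R6FLR-N replicon cells, 3 × 10⁴ cells/well, grown in DMEM with 10% FBS and 500 μg/ml G418; compound added after 1 day, then 3 days of incubation. Luciferase read by Steady-Glo; percent inhibition at 30 μM expressed against DMSO control, mean of n = 2.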
A general note: In antiviral work, replicon cells carry a viral genome segment that copies itself.

Series [3] is described as follows: Cytotoxicity against human […] cells harboring R6FLR-N replicons after 3 days by XTT assay. Format: cell-based. On the set-up: concentration or dose not given beside the values. Particulars: 72 h. In short, it runs like this:
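Replicon cells seeded at 3 × 10⁴ cells/well and exposed to compound for 3 days; viability by XTT. Values given as percent at 30 μM against DMSO control, mean of n = 2.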

The species named for series [4] is Homo sapiens. In words: Induction of IFN-stimulated gene expression response in human JHH7 cells assessed as upregulation of OAS1 mRNA expression at 3 to 30 uM after 3 days by qPCR analysis. Type of series: functional, cell-based. In short, it runs like this: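 JHH-7 hepatoma cells in DMEM with 10% FBS, 37 °C, 5% CO2, exposed to 3 and 30 μM compound for 3 days. Total RNA purified and its concentration measured by UV spectrophotometry before OAS-1 mRNA measurement; mean ± SE, n = 3.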
For orientation: In qPCR the cycle at which signal appears reflects the starting amount.

Series [5] is described as follows: Half life in human liver microsomes at 29 umol/L preincubated for 5 mins followed by NADPH addition measured after 120 mins by HPLC analysis. Type of series: ADME, Microsome. In short, it runs like this: as §1
Series [6] can be described thus: (§2) Antiviral activity against HBV genotype C infected in primary human hepatocytes PXB cells assessed as inhibition of viral DNA level after 14 days by qPCR analysis. Particulars: Hepatitis B virus, 336 h. Format: functional, cell-based. In short, it runs like this:
(§3)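 PXB cells (primary human hepatocytes from humanized-liver chimeric mice) in dHCGM, 37 °C, 5% CO2; infected with HBV C_AT at 3 genome equivalents/cell while treated with 0.01–10 μM compound; after 1 day, compound-containing medium exchanged every 3 or 4 days for 14 days. Cellular DNA purified and quantified, HBV DNA by qPCR; mean ± SE, n = 3.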

The subject of series [7] is Hepatocyte. In words: Cytotoxicity against human primary hepatocytes PXB cells assessed as decrease in cell viability by RealTime-Glo MT assay. Format: cell-based. Summed up:
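Viability read by RealTime-Glo MT in HBV C_AT-infected PXB cells (3 genome equivalents/cell) given 0.01–10 μM compound from infection onward, with compound-containing medium exchanged every 3 or 4 days over 14 days; mean ± SE, n = 3.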

A short description of series [8]: Solubility of the compound by HPLC-UV analysis. Format: physicochemical. Summed up: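 Dissolved compound solution injected into HPLC and peak area read by UV at 254 nm; concentration derived from a previously determined calibration curve.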
The subject of series [9] is HBV genotype C. The series is described as §2. Format: functional, cell-based. In short, it runs like this: as §3
Series [10] has as its system HBV genotype C. Kind of series: Antiviral activity against HBV genotype C infected in primary human hepatocytes PXB cells assessed as inhibition of viral DNA level at 0.32 to 32 uM incubated for 7 days by qPCR analysis. Format: functional, cell-based. In short, it runs like this:
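PXB cells in dHCGM infected with HBV C_AT, 3 genome equivalents/cell; medium exchanged every 3 or 4 days. After 28 days of infection, cells treated with the indicated concentrations for 7 days, pegylated IFNα2a run alongside. Cellular DNA purified and quantified, then HBV DNA measured by qPCR; mean ± SE, n = 3.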

In brackets after ≈: the same amount, converted by molar mass. Activity calls are given as the source filed them. Where only a bound is given, the exact number is not on record here.

One may read the half-life as the time needed for the level to fall by half in the phase considered. Broadly, the IC50 is the concentration at which inhibition is half-maximal. Broadly, the solubility is how much of the substance goes into solution per volume. `Cl.O=C(NC1CCNCC1)c1cn2c(ccc3c(C(F)(F)F)cc(C(F)(F)F)nc32)n1`: the half-life at 29 µM in series [1] and in series [5] was > 120 min in each case. The Activity in [2] is recorded as 90.7%; in [3], 58.6%; in series [7], “Non-Toxic”. Further, the result in [4] was inactive. Further, the IC50 in series [6] turned out to be 8.4 µM. Also, in series [8], the solubility was > 30000 µg/mL.
Consider `CCCc1nnc(-c2cn3c(ccc4c(C(F)(F)F)cc(C(F)(F)F)nc43)n2)o1`, for which the Activity in series [2] is 15.3%; in series [3], 8.5%.
As for `O=C(c1cn2c(ccc3c(C(F)(F)F)cc(C(F)(F)F)nc32)n1)N1CCNCC1`, the outcome in series [9] was Active.
With `COCc1nnc(-c2cn3c(ccc4c(C(F)(F)F)cc(C(F)(F)F)nc43)n2)o1`, the figures for the Activity in series [2] and in series [3] were 4.8% and -2.5%, respectively.
As to `O=C(Nc1ccccn1)c1cn2c(ccc3c(C(F)(F)F)cc(C(F)(F)F)nc32)n1`, the results for the Activity in series [2] and in [3] were 2.6% and 1.6%, respectively. The solubility in [8] is < 100 µg/mL.
Taken in the same sequence, the figures for `O=C(Nc1cccnc1)c1cn2c(ccc3c(C(F)(F)F)cc(C(F)(F)F)nc32)n1` were 63.6%, 6.9% and < 100 µg/mL.
For `Cl.NCCOc1cc(C(F)(F)F)c2ccc3nc(-c4nnco4)cn3c2n1`, the Activity in series [2] is listed as 28.1%; in series [3], 5.7%; in series [7], “Non-Toxic”. Also, in series [4], the outcome was Active. Besides, the IC50 in series [6] is 10 µM. In series [8], this compound returned a solubility of 19800 µg/mL.
On to `Cc1nnc(-c2cn3c(ccc4c(C(F)(F)F)cc(C(F)(F)F)nc43)n2)o1`, for which the Activity in series [2] came out at 89.8%; in series [3], 4.3%.
For the compound `FC(F)(F)c1cc(C(F)(F)F)c2ccc3nc(-c4nnco4)cn3c2n1`, the result in [10] and in [4] was Active. The half-life at 29 µM is 58.2 min in [1] and 34.1 min in series [5]. Besides, the Activity in series [2] was 90.1 - 92.1%; in [3], 3.1%. Further, the solubility in series [8] came out at 920 µg/mL (≈ 2470 µM).
As to `O=C(Nc1ccncc1)c1cn2c(ccc3c(C(F)(F)F)cc(C(F)(F)F)nc32)n1`, the figures for the Activity in [2] and in series [3] were 40.1% and 4.2%, respectively. The solubility in [8] is < 100 µg/mL.
As for `OCc1nnc(-c2cn3c(ccc4c(C(F)(F)F)cc(C(F)(F)F)nc43)n2)o1`, the results for the Activity in [2] and in series [3] were 12% and -7.4%, respectively.
On to `Cl.NCCOc1cc(C(F)(F)F)c2ccc3nc(C(=O)Nc4ccncc4)cn3c2n1`, for which the Activity was found to be 78.2% in series [2] and 51.8% in series [3]. Besides, in series [9], the outcome was inactive. Further, the solubility in [8] is > 30000 µg/mL.
